Experiments:
[1] = target: T1, Growth hormone secretagogue receptor type 1 (Homo sapiens, UniProt Q92847); test: Displacement of [125I-His9]ghrelin from human GHS1a receptor expressed in LLC PK1 cells; format: cell-based
In short: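 Membranes from LLC PK-1 cells transiently electroporated with hGHS-R1a (harvested about 48 h), 10 µg protein, incubated 60 min at 25 °C with 60 pM 125I-His9-ghrelin in Tris pH 7.3/MgCl2/EDTA/bacitracin buffer. Filtered, washed, gamma counted; nonspecific binding with 10 µM ghrelin. Triplicates, at least three experiments.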

[2] = target: T1, Growth hormone secretagogue receptor type 1; test: Activity at human GHS1a receptor expressed in CHO cells assessed as intracellular calcium mobilization relative to 0.1 uM ghrelin; format: functional, cell-based
[3] = target: T1, Growth hormone secretagogue receptor type 1; test: Agonist activity at human GHS1a receptor expressed in CHO cells assessed as induction of intracellular calcium mobilization; format: functional, cell-based
In short: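 CHO cells transiently expressing hGHS-R1a via electroporation, Fluo-4AM loaded (1 µM, 1 h, 37 °C), calcium fluorescence read 60 s at ex 485/em 525 nm. EC50 from agonist dose-response curves, response as percentage of maximal signal from 10 µM ghrelin; triplicates, means of at least three experiments.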

T1 sequence (Q92847 whole entry): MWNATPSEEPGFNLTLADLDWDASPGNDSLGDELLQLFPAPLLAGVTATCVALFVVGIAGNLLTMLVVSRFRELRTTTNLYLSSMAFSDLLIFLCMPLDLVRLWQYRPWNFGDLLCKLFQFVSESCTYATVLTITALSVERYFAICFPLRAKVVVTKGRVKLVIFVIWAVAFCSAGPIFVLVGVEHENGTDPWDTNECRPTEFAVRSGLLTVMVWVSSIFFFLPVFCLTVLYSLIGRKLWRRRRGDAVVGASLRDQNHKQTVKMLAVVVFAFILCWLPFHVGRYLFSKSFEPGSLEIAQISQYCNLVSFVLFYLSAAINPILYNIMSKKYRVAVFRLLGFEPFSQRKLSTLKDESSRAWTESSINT

IC50 [1] [nM] | Activity [2] [%] | Activity ([3]; filed as agonist) | EC50 [3] [nM] | Activity ([3]; filed as partial agonist) | SMILES
700 | 95 | Agonist |  |  | CC(C)(N)C(=O)N[C@H](Cc1c[nH]c2ccccc12)c1nnc(Cc2ccccc2)n1CCc1c[nH]c2ccccc12
 | 26 |  | 11 |  | CCc1ccc(Cn2c(CCc3ccccc3)nnc2[C@@H](Cc2c[nH]c3ccccc23)NC(=O)C(C)(C)N)cc1
> 1000 | 78 |  |  | Partial agonist | CC(C)(N)C(=O)N[C@H](Cc1c[nH]c2ccccc12)c1nnc(Cc2ccccc2)n1Cc1ccccn1
850 |  |  |  |  | CC(C)(N)C(=O)N[C@H](Cc1c[nH]c2ccccc12)c1nncn1CCc1c[nH]c2ccccc12
640 | 53 |  |  | Partial agonist | CC(C)(N)C(=O)N[C@H](Cc1c[nH]c2ccccc12)c1nnc(CCc2ccccc2)n1Cc1ccc(Cl)c(Cl)c1
140 | 19 |  |  | Partial agonist | Cc1ccc(Cn2c(CCc3ccccc3)nnc2[C@@H](Cc2c[nH]c3ccccc23)NC(=O)C(C)(C)N)cc1
 | 32 |  |  | Partial agonist | CCCCCCn1c(CCCc2c[nH]c3ccccc23)nnc1[C@@H](Cc1c[nH]c2ccccc12)NC(=O)C(C)(C)N
130 | 40 |  |  | Partial agonist | CC(C)(N)C(=O)N[C@H](Cc1c[nH]c2ccccc12)c1nnc(CCc2ccccc2)n1Cc1cccc2ccccc12
840 | 28 |  |  | Partial agonist | Cc1ccc(Cn2c(Cc3ccccc3)nnc2[C@@H](Cc2c[nH]c3ccccc23)NC(=O)C(C)(C)N)cc1
> 1000 | 60 |  |  | Partial agonist | CC(C)(N)C(=O)N[C@H](Cc1c[nH]c2ccccc12)c1nnc(Cc2ccccc2)n1CC(c1ccccc1)c1ccccc1
140 | 62 |  |  | Partial agonist | CC(C)(N)C(=O)N[C@H](Cc1c[nH]c2ccccc12)c1nnc(CCCc2c[nH]c3ccccc23)n1Cc1cccc2ccccc12
520 | 64 |  |  | Partial agonist | CC(C)(N)C(=O)N[C@H](Cc1c[nH]c2ccccc12)c1nnc(Cc2ccccc2)n1Cc1ccc(Cl)c(Cl)c1
1700 |  |  |  |  | Cn1c(Cc2c[nH]c3ccccc23)nnc1[C@@H](Cc1c[nH]c2ccccc12)NC(=O)C(C)(C)N
2200 |  |  |  |  | CC(C)(N)C(=O)N[C@H](Cc1c[nH]c2ccccc12)c1nnc(Cc2c[nH]c3ccccc23)[nH]1
22 | 66 |  | 18 |  | COc1cccc(Cn2c(CCCc3c[nH]c4ccccc34)nnc2[C@@H](Cc2c[nH]c3ccccc23)NC(=O)C(C)(C)N)c1
420 | 97 |  | 23 |  | CC(C)(N)C(=O)N[C@H](Cc1c[nH]c2ccccc12)c1nnc(CCc2ccccc2)n1Cc1ccco1
570 | 91 | Agonist |  |  | CC(C)(N)C(=O)N[C@H](Cc1c[nH]c2ccccc12)c1nnc(CCc2ccccc2)n1Cc1cccs1
750 | 27 |  |  | Partial agonist | COc1ccc(Cn2c(CCCc3c[nH]c4ccccc34)nnc2[C@@H](Cc2c[nH]c3ccccc23)NC(=O)C(C)(C)N)c(OC)c1
500 | 44 |  |  | Partial agonist | CC(C)(N)C(=O)N[C@H](Cc1c[nH]c2ccccc12)c1nnc(Cc2ccccc2)n1Cc1ccccc1
 | 60 |  |  | Partial agonist | CC(C)(N)C(=O)N[C@H](Cc1c[nH]c2ccccc12)c1nnc(Cc2ccccc2)n1Cc1ccc(F)cc1

IC50 [1] [nM] | Activity [2] [%] | Activity ([3]; filed as agonist) | EC50 [3] [nM] | Activity ([3]; filed as partial agonist) | SMILES
 | 91 |  | 41 |  | CC(C)(N)C(=O)N[C@H](Cc1c[nH]c2ccccc12)c1nnc(CCc2c[nH]c3ccccc23)n1-c1ccccc1
 | 50 |  |  | Partial agonist | COc1cccc(Cn2c(Cc3ccccc3)nnc2[C@@H](Cc2c[nH]c3ccccc23)NC(=O)C(C)(C)N)c1
 | 25 |  |  | Partial agonist | CC(C)(N)C(=O)N[C@H](Cc1c[nH]c2ccccc12)c1nnc(CCCc2c[nH]c3ccccc23)n1Cc1ccc(Br)cc1
300 | 88 |  |  | Partial agonist | CC(C)(N)C(=O)N[C@H](Cc1c[nH]c2ccccc12)c1nnc(Cc2c[nH]c3ccccc23)n1CCc1ccccc1
110 | 29 |  |  | Partial agonist | COc1cc(Cn2c(Cc3ccccc3)nnc2[C@@H](Cc2c[nH]c3ccccc23)NC(=O)C(C)(C)N)cc(OC)c1
580 |  |  |  |  | Cn1c(CCc2c[nH]c3ccccc23)nnc1[C@@H](Cc1c[nH]c2ccccc12)NC(=O)C(C)(C)N
> 1000 | 59 |  |  | Partial agonist | CC(C)(N)C(=O)N[C@H](Cc1c[nH]c2ccccc12)c1nnc(CCc2ccccc2)n1Cc1ccccn1
150 | 22 |  |  | Partial agonist | COc1cc(Cn2c(CCc3c[nH]c4ccccc34)nnc2[C@@H](Cc2c[nH]c3ccccc23)NC(=O)C(C)(C)N)cc(OC)c1
440 | 16 |  |  | Partial agonist | CC(C)(N)C(=O)N[C@H](Cc1c[nH]c2ccccc12)c1nnc(Cc2ccccc2)n1Cc1ccc(Br)cc1
470 | 67 |  |  | Partial agonist | CCCCCCn1c(Cc2ccccc2)nnc1[C@@H](Cc1c[nH]c2ccccc12)NC(=O)C(C)(C)N
 | 54 |  |  | Partial agonist | CC(C)(N)C(=O)N[C@H](Cc1c[nH]c2ccccc12)c1nnc(CCc2c[nH]c3ccccc23)n1Cc1cccc2ccccc12
> 1000 | 85 |  |  | Partial agonist | CC(C)(N)C(=O)N[C@H](Cc1c[nH]c2ccccc12)c1nnc(Cc2ccccc2)n1CCc1ccccc1
1000 |  |  |  |  | COc1ccc(Cn2c(Cc3c[nH]c4ccccc34)nnc2[C@@H](Cc2c[nH]c3ccccc23)NC(=O)C(C)(C)N)c(OC)c1
640 | 62 |  |  | Partial agonist | CC(C)(N)C(=O)N[C@H](Cc1c[nH]c2ccccc12)c1nnc(CCc2c[nH]c3ccccc23)n1CC(c1ccccc1)c1ccccc1
> 1000 | 10 |  |  |  | CC(C)(N)C(=O)N[C@H](Cc1c[nH]c2ccccc12)c1nnc(CCc2ccccc2)n1Cc1ccc([N+](=O)[O-])cc1
80 | 25 |  |  | Partial agonist | CC(C)(N)C(=O)N[C@H](Cc1c[nH]c2ccccc12)c1nnc(CCc2c[nH]c3ccccc23)n1CCc1ccccc1
100 | 27 |  |  | Partial agonist | CC(C)(N)C(=O)N[C@H](Cc1c[nH]c2ccccc12)c1nnc(CCc2c[nH]c3ccccc23)n1Cc1ccc(Br)cc1
 | 78 |  |  | Partial agonist | CC(C)(N)C(=O)N[C@H](Cc1c[nH]c2ccccc12)c1nnc(Cc2ccccc2)n1Cc1cccc2ccccc12
 | 63 |  | 4 |  | COc1cccc(Cn2c(CCc3c[nH]c4ccccc34)nnc2[C@@H](Cc2c[nH]c3ccccc23)NC(=O)C(C)(C)N)c1
 | 59 |  | 210 |  | CC(C)(N)C(=O)N[C@H](Cc1c[nH]c2ccccc12)c1nnc(CCc2c[nH]c3ccccc23)n1Cc1ccc(F)cc1
